# Measured values reported in ChEMBL document CHEMBL4038305, “Benzoxaborole Antimalarial Agents. Part 5. Lead Optimization of Novel Amide Pyrazinyloxy Benzoxaboroles and Identification of a Preclinical Candidate” (J Med Chem, 2017).
# Columns and labels:
# [1] = system: Plasmodium falciparum; assay: Antimalarial activity against chloroquine-resistant Plasmodium falciparum W2 infected in human erythrocytes after 48 hrs by YOYO-1 dye based flow cytometric analysis; assay type: functional, cell-based; conditions: W2, 48 h
# In short: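 P. falciparum W2 cultures were exposed to the compound for 48 h, with artemisinin and chloroquine as reference controls. IC50 was taken from two independent replicates.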
# [2] = system: Plasmodium falciparum; assay: Antimalarial activity against chloroquine-sensitive Plasmodium falciparum 3D7 infected in human erythrocytes assessed as reduction in [3H]-hypoxanthine incorporation preincubated for 24 hrs followed by [3H]-hypoxanthine addition measured after 24 hrs by scintillation counting method; assay type: functional, cell-based
# In short: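 P. falciparum 3D7 cultures were exposed to the compound for 48 h, with atovaquone as the reference control. IC50 was taken from three replicates.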
Structure (SMILES),IC50 [1],IC50 [2]
Cc1c(Oc2cnc(C(=O)N(CCO)CCO)cn2)ccc2c1B(O)OC2,328 nM,184 nM
Cc1c(Oc2cnc(C(=O)N[C@H](C)CO)cn2)ccc2c1B(O)OC2,944 nM,848 nM
Cc1c(Oc2cnc(C(=O)N(C)CCO)cn2)ccc2c1B(O)OC2,262 nM,437 nM
Cc1c(Oc2cnc(C(=O)N[C@H](CO)C(C)C)cn2)ccc2c1B(O)OC2,774 nM,1990 nM
CCC[C@H](CO)N(C)C(=O)c1cnc(Oc2ccc3c(c2C)B(O)OC3)cn1,48.1 nM,252 nM
CCC[C@@H](NC(=O)c1cnc(Oc2ccc3c(c2C)B(O)OC3)cn1)C(C)(C)O,260 nM,553 nM
CC[C@H](NC(=O)c1cnc(Oc2ccc3c(c2C)B(O)OC3)cn1)C(C)(C)O,279 nM,829 nM
Cc1c(Oc2cnc(C(=O)N3CCNC[C@@H]3CO)cn2)ccc2c1B(O)OC2,103 nM,151 nM
Cc1c(Oc2cnc(C(=O)NCC(C)(C)O)cn2)ccc2c1B(O)OC2,334 nM,554 nM
Cc1c(Oc2cnc(C(=O)NC(C)(C)CO)cn2)ccc2c1B(O)OC2,290 nM,425 nM
Cc1c(Oc2cnc(C(=O)N[C@H](C)C(C)(C)O)cn2)ccc2c1B(O)OC2,265 nM,374 nM
Cc1c(Oc2cnc(C(=O)N[C@@H](CO)Cc3ccccc3)cn2)ccc2c1B(O)OC2,115 nM,505 nM
Cc1c(Oc2cnc(C(=O)N[C@H](CO)CC(F)(F)F)cn2)ccc2c1B(O)OC2,350 nM,31 nM
Cc1c(Oc2cnc(C(=O)NC(C)C(C)O)cn2)ccc2c1B(O)OC2 (centres undefined),513 nM,1460 nM
COCCNC(=O)c1cnc(Oc2ccc3c(c2C)B(O)OC3)cn1,788 nM,644 nM
Cc1c(Oc2cnc(C(=O)N[C@@H]3CCC[C@H]3O)cn2)ccc2c1B(O)OC2,133 nM,245 nM
Cc1c(Oc2cnc(C(=O)N[C@@H](CO)CS(C)(=O)=O)cn2)ccc2c1B(O)OC2,180 nM,472 nM
CCC[C@H](NC(=O)c1cnc(Oc2ccc3c(c2C)B(O)OC3)cn1)C(C)(C)O,129 nM,217 nM
Cc1c(Oc2cnc(C(=O)N3CCNC[C@H]3CO)cn2)ccc2c1B(O)OC2,98.2 nM,171 nM

Structure (SMILES),IC50 [1],IC50 [2]
CCCC[C@H](CO)NC(=O)c1cnc(Oc2ccc3c(c2C)B(O)OC3)cn1,84.9 nM,215 nM
CSC[C@H](CO)NC(=O)c1cnc(Oc2ccc3c(c2C)B(O)OC3)cn1,37 nM,74 nM
COC[C@H](CO)NC(=O)c1cnc(Oc2ccc3c(c2C)B(O)OC3)cn1,455 nM,796 nM
Cc1c(Oc2cnc(C(=O)N[C@H](CO)C3CC3)cn2)ccc2c1B(O)OC2,643 nM,1090 nM
Cc1c(Oc2cnc(C(=O)N[C@@H](CO)C3CC3)cn2)ccc2c1B(O)OC2,492 nM,587 nM
Cc1c(Oc2cnc(C(=O)N[C@@H](CO)c3ccccc3)cn2)ccc2c1B(O)OC2,103 nM,161 nM
Cc1c(Oc2cnc(C(=O)N[C@H](CO)CCC(F)(F)F)cn2)ccc2c1B(O)OC2,352 nM,959 nM
Cc1c(Oc2cnc(C(=O)NC3(CO)CC3)cn2)ccc2c1B(O)OC2,2010 nM,1500 nM
CC[C@@H](NC(=O)c1cnc(Oc2ccc3c(c2C)B(O)OC3)cn1)C(C)(C)O,91.8 nM,222 nM
CCC[C@@H](CO)NC(=O)c1cnc(Oc2ccc3c(c2C)B(O)OC3)cn1,297 nM,715 nM
Cc1c(Oc2cnc(C(=O)NCC(C)O)cn2)ccc2c1B(O)OC2 (centres undefined),1280 nM,1100 nM
Cc1c(Oc2cnc(C(=O)N[C@@H](C)CO)cn2)ccc2c1B(O)OC2,844 nM,808 nM
Cc1c(Oc2cnc(C(=O)N[C@@H]3CCC[C@@H]3O)cn2)ccc2c1B(O)OC2 (relative stereo),292 nM,181 nM
Cc1c(Oc2cnc(C(=O)N[C@@H](C)C(C)(C)O)cn2)ccc2c1B(O)OC2,202 nM,327 nM
CC[C@@H](CO)NC(=O)c1cnc(Oc2ccc3c(c2C)B(O)OC3)cn1,704 nM,801 nM
Cc1c(Oc2cnc(C(=O)N3CCC(C)(O)C3)cn2)ccc2c1B(O)OC2 (centres undefined),139 nM,314 nM
Cc1c(Oc2cnc(C(=O)N[C@H]3CCC[C@@H]3O)cn2)ccc2c1B(O)OC2,149 nM,537 nM
Cc1c(Oc2cnc(C(=O)N[C@@H](CO)CCC(F)(F)F)cn2)ccc2c1B(O)OC2,230 nM,480 nM
